Assay results from ChEMBL document CHEMBL2331476, “A novel semisynthetic flavonoid 7-O-galloyltaxifolin upregulates heme oxygenase-1 in RAW264.7 cells via MAPK/Nrf2 pathway” (J Med Chem, 2013).
The source made the active and inactive calls. The rule behind the calls is not given here.

What was measured:
[1] = biological target: T1, Nuclear factor erythroid 2-related factor 2 (Mus musculus) (UniProt Q60795); assay: Activation of Nrf2 in mouse RAW264.7 cells assessed as nuclear accumulation at 50 uM after 3 hrs by Western blotting analysis; assay type: cell-based
T1 sequence (whole entry): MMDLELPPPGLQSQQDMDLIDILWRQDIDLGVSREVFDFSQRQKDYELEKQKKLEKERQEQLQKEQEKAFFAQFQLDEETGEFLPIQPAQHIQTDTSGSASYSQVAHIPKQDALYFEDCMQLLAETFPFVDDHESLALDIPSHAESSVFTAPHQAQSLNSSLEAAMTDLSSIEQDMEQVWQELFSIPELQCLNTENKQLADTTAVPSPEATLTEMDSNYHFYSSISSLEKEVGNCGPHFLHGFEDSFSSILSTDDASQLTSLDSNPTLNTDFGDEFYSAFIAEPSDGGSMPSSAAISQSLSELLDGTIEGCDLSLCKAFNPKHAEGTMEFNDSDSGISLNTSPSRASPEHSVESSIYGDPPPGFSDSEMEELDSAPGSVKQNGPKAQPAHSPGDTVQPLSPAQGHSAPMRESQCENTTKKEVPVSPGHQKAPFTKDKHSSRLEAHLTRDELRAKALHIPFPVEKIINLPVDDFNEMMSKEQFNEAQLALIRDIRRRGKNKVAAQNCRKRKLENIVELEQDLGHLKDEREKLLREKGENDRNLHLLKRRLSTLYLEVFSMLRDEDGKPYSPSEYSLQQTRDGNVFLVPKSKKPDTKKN
In short: (§1)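 RAW264.7 cells (passage 5−25) seeded at 1 × 10⁵ cells/cm², switched to serum-free medium after 8 h, left overnight, then treated 3 h in serum-free medium; 0.1% DMSO vehicle control. Cells were swollen in hypotonic HEPES/NP-40 buffer for the cytosolic fraction and nuclei extracted in high-salt buffer. Blots loaded 30 μg/lane, Nrf2 densitometry normalized to actin, mean of three experiments.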

[2] = tested on: RAW264.7; assay: Cytotoxicity against mouse RAW264.7 cells assessed as decreased cell viability at 50 uM after 6 hrs by MTT assay; assay type: cell-based; conditions: raw264.7, 6 h
In short: (§2)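 Serum-starved RAW264.7 cells exposed 6 h at 10 or 50 μM; 0.1% DMSO control (100% viability), 1.5% Triton X-100 positive control. Cells washed and incubated 2 h at 37 °C with 0.5 mg/mL MTT in serum-free medium. Formazan dissolved in DMSO, A540 read, viability relative to DMSO-treated cells.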

[3] = biological target: T1, Nuclear factor erythroid 2-related factor 2 (Mus musculus); assay: Activation of Nrf2 in mouse RAW264.7 cells assessed as upregulation of Hmox1 gene expression at 50 uM after 6 hrs by real-time PCR analysis relative to GAPDH mRNA expression; assay type: cell-based
In short: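 Serum-starved RAW264.7 cells were exposed for 6 h in serum-free medium against a 0.1% DMSO control. Total RNA (2 μg) was reverse-transcribed, then TaqMan qPCR run for Hmox1 and Gapdh over 40 cycles. Crossing points were taken by second-derivative maximum, and fold change calculated by the 2^−ΔΔCT method normalized to Gapdh. Mean ± SD of three experiments.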

[4] = biological target: T1, Nuclear factor erythroid 2-related factor 2 (Mus musculus); assay: Activation of Nrf2 in mouse RAW264.7 cells assessed as cytosolic accumulation at 50 uM after 3 hrs by Western blotting analysis; assay type: cell-based; in short: as §1
[5] = tested on: RAW264.7; assay: Cytotoxicity against mouse RAW264.7 cells assessed as decreased cell viability at 10 uM after 6 hrs by MTT assay; assay type: cell-based; conditions: raw264.7, 6 h; in short: as §2
[6] = biological target: T1, Nuclear factor erythroid 2-related factor 2 (Mus musculus); assay: Activation of Nrf2 in mouse RAW264.7 cells assessed as upregulation of HO1 protein expression at 50 uM after 6 hrs by Western blotting analysis; assay type: cell-based
In short: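 HO-1 protein in whole-cell lysates (20 μg/lane) of serum-starved RAW264.7 cells after 6 h at 10-50 μM or 50 μM for 1-6 h in serum-free medium, 0.1% DMSO control. Chemiluminescent Western blot; HO-1 densitometry normalized to actin, mean of three experiments.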

[7] = tested on: RAW264.7; assay: Drug uptake in mouse RAW264.7 cells measured per 10^6 cells at 50 uM after 6 hrs; assay type: ADME, cell-based; conditions: raw264.7, 6 h
In short: (§3)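 Cells given 50 μM for up to 6 h, then scraped, washed twice in PBS and sonicated in methanol with 5% acetic acid. Supernatant analysed by UPLC on a phenyl column (water/1% acetic acid/methanol to methanol gradient, 35 °C) with negative ESI-QqTOF MS. Contents expressed as nmol per 10⁶ cells.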

[8] = tested on: RAW264.7; assay: Drug uptake in mouse RAW264.7 cells at 50 uM after 10 mins; assay type: ADME, cell-based; conditions: raw264.7, 10 min; in short: as §3
[9] = tested on: RAW264.7; assay: Drug uptake in mouse RAW264.7 cells measured per 10^6 cells at 50 uM after 3 hrs; assay type: ADME, cell-based; conditions: raw264.7, 3 h; in short: as §3
[10] = biological target: T1, Nuclear factor erythroid 2-related factor 2 (Mus musculus); assay: Activation of Nrf2 in mouse RAW264.7 cells assessed as upregulation of Hmox1 gene expression at 10 to 50 uM after 6 hrs by real-time PCR analysis relative to GAPDH mRNA expression; assay type: cell-based
In short: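 RAW264.7 cells treated 6 h in serum-free medium, 0.1% DMSO control. Total RNA (2 μg) reverse transcribed; TaqMan qPCR for Hmox1 and Gapdh, 40 cycles. Relative expression by 2^−ΔΔCT, normalized to Gapdh; mean ± SD of three experiments.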

[11] = tested on: RAW264.7; assay: Stability in mouse RAW264.7 cells assessed as gallic acid level at 50 uM after 6 hrs by HPLC/MS analysis; assay type: ADME, cell-based; conditions: raw264.7, 6 h
[12] = biological target: MAP kinase p38 (Homo sapiens) (UniProt O15264+Q15759+Q16539+P53778); assay: Activation of p38MAPK in mouse RAW264.7 cells assessed as phosphorylation at Thr180/Tyr182 at 5 uM after 30 mins by Western blotting analysis; assay type: cell-based
In short: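 Serum-starved RAW264.7 cells were treated 30 min with 5 μM anisomycin in serum-free medium. Whole-cell lysate was made in Tris/NaCl/SDS/NP-40/Triton buffer with phosphatase and protease inhibitors, pH 7.4, and 35 μg/lane run on 10% SDS-PAGE. Blots were probed for p38 dually phosphorylated at Thr180/Tyr182 versus total p38, with chemiluminescent detection.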

## O=c1c(O)c(-c2ccc(O)c(O)c2)oc2cc(O)cc(O)c12 [QUERCETIN]
[1]
  Activity: Active
[2]
  Activity: Non-toxic
[3]
  fold change (FC): 4.3
[4]
  Activity: Active
[5]
  Activity: Non-toxic
[6]
  fold change (FC): 1.9

## O=C(Oc1c(-c2ccc(O)c(O)c2)oc2cc(O)cc(O)c2c1=O)c1cc(O)c(O)c(O)c1
[7]
  Drug uptake: 1.8 nmol
[2]
  Activity: 79%
[8]
  Drug uptake: 85%
[9]
  Drug uptake: 1.75 nmol
[10]
  Activity: inactive
[11]
  Stability: Stable
[6]
  fold change (FC): 0.9

## O=C1c2c(O)cc(O)cc2O[C@H](c2ccc(O)c(O)c2)[C@H]1O [(+)-TAXIFOLIN]
[2]
  Activity: Non-toxic
[10]
  Activity: inactive
[5]
  Activity: Non-toxic
[6]
  fold change (FC): 1

## O=C(Oc1cc(O)c2c(=O)c(O)c(-c3ccc(O)c(O)c3)oc2c1)c1cc(O)c(O)c(O)c1
[9]
  Drug uptake: 8.08 nmol

## O=C(O)c1cc(O)c(O)c(O)c1 [GALLIC ACID]
[2]
  Activity: 76%
[3]
  fold change (FC): 1.5
[6]
  fold change (FC): 1.5

## COc1ccc(C[C@H]2NC[C@H](O)[C@H]2OC(C)=O)cc1
[12]
  Activity: Active

## O=c1c(O[C@@H]2O[C@H](CO)[C@@H](O)[C@H](O)[C@H]2O)c(-c2ccc(O)c(O)c2)oc2cc(O)cc(O)c12 [ISOQUERCETIN]
[2]
  Activity: Non-toxic
[10]
  Activity: inactive
[5]
  Activity: Non-toxic
[6]
  fold change (FC): 1
